This sample holds only a part of the variants without activity.
B1: tRNA (parent)
chain: GUUCCGUUGGCGUAAUGGUAACGCGUCUCCCUCCUAAGGAGAAGACUGCGGGUUCGAGUCCCGUACGGAACG

Variants of: B1
Assay: yeast fitness relative to wild type (ratio to wild type); higher = fitter; tRNA-Arg(CCU), competitive growth, 37 C, YPD
Summary of the method: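 Start and end populations of a pooled competition were compared by 100-nucleotide paired-end sequencing of gene amplicons. The Saccharomyces cerevisiae strains carried tRNA-Arg(CCU) gene variants at the native genomic locus, synthesised with a 3% per-site mutation rate at 69 sites, and competed in YPD at 37°C for 24 hours in six parallel replicates. Darwinian fitness relative to wild type was based on the change in genotype frequencies. Genotypes required ≥ 100 starting reads, and estimates < 0.5 were set to 0.5.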

Variant	yeast fitness
GUUCCGUUGGCGUUAUGGUCACGCGUUUCCCUCCCAAGGAGAAGACUACGGGUUCGAGUCCCGUACGGAUCG [A14U A20C C27U U35C G48A A70U]	≤ 0.5
GUUCCGUUGGCGUUAUGGUCACGUGUCUCCCUCCUAAGGAGAAGACUGCGGGUUCGAGUCCCGUACGGAACG [A14U A20C C24U]	≤ 0.5
GUUCCGUUGGCGUUAUGGUCACGAGUCUCCCUCCUAAGGAGAAGACUGCGGGUUCGAGUCCCGUACGGAACG [A14U A20C C24A]	0.554
GUUCCGUUGGCGUGAUGGUAACGCGGCUCCCUCCUAAGGAGACGAAUGCGGGUUCGAGUCCCGUACGGAACG [A14G U26G A43C C46A]	≤ 0.5
GUUCCGUUGGCGUGAUGGUAACGCGUCUCCCUCCUAAGGAGAAGACUGCGGGUUCGAGGCCCGUACGGAACG [A14G U59G]	0.774
GUUCCGUUGGCGUGAUGGUAACGCGUCUCCCUCCUAAGGAGAAGACUGCGGGUUCGAGCCCCGUACGGAACG [A14G U59C]	0.923
GUUCCGUUGGCGUGAGGGUAACGCGUCUGCCUCCUAAGGAGAAGACUGCGGGUUCGAAUCCCGUACGGAACG [A14G U16G C29G G58A]	≤ 0.5
GUUCCGUUGGCGUUUUGGUAACGCGUCUCCCUCCUAAGGAGAAGACUGAGCGUUCGAGACCCGUACGGAACG [A14U A15U C49A G51C U59A]	≤ 0.5
GUUCCGUUGGCGUGAUGGUAACGCGCCACCCUCCUAAGGAGAAGACUGCGGGUUCGAGUCCCGUUCGGAACG [A14G U26C U28A A65U]	≤ 0.5
GUUCCGUUGGCGUGAUGGCAUCGCGUCUCCCUCCUAAGGAGAAGACUGCGGGUUCGAGUCCCGUACGUAACG [A14G U19C A21U G68U]	≤ 0.5
GUUCCGUUGGCGUUGUGGUAACGCGUCUCCCUCCUAAGGAGAAGACUGCGGGUUCGAGUCCCGUGCGGAACG [A14U A15G A65G]	≤ 0.5
GUUCCGUUGGCGUUAUGGUGACGCGUCUCCCUCCUAAGGAGAAGACUGCGGGUUCGAGUCCCGUACGGCACG [A14U A20G A69C]	≤ 0.5
GUUCCGUUGGCGUUGUGGUAACGCGUCUCCCUCCUAAGGAGAAGACUGGGGGUUCGAGUCCCGUACGGAACG [A14U A15G C49G]	≤ 0.5
GUUCCGUUGGCGUGAUGGGAACGCGUCUCCCUCCUAAGGAGAAGAUUGCGGGUUCGGGUCCCGUACGGACCG [A14G U19G C46U A57G A70C]	≤ 0.5
GUUCCGUUGGCGUGAUGGUAACGCGUCUCCCUCCUAAGGAGAAGACAGCGGGUUCGAGUCCCGUACGGAACG [A14G U47A]	0.776
GUUCCGUUGGCGUGAUGGUAACGCGUCUCCCUCCUAAGGAGAAGACGGCGGGUUCGAGUCCCGUACGGAACG [A14G U47G]	0.516
GUUCCGUUGGCGUGAUGGUAACGCGUCUCCCUCCUAAGGAGAAGACCGCGGGUUCGAGUCCCGUACGGAACG [A14G U47C]	0.871
GUUCCGUUGGCGUGAUGGUAACGCGUCUCCCCCCUAAGGAGGAGACUGCGGGUUCGAGCCCCGUACGGAACG [A14G U32C A42G U59C]	≤ 0.5
GUUCCGUUGGCGUGAUGGUAACGCGUCUCCCUCCAAAGGAGAAGACUGCGGGUUCGAGUCCCGUACGGAACG [A14G U35A]	0.561

Variant	yeast fitness
GUUCCGUUGGCGUGAUGGUAACGCGUCUCCCUCCCAAGGAGAAGACUGCGGGUUCGAGUCCCGUACGGAACG [A14G U35C]	0.635
GUUCCGUUGGCGUGAUGGUAACGCGCCUCUCUCCUAAGGAGAAGACUGCGGGUUCGAGUCCCGUACGGAACG [A14G U26C C30U]	0.567
GUUCCGUUGGCGUGAUGGUAACGCGUCUCCCUCCAAAGGAGUAGAGUGCGGGUUCAAGUCCCGUACGGAACG [A14G U35A A42U C46G G56A]	0.524
GUUCCGUUGGCGUUAUGGUCACGCGUCCCCCUCCUAAGGAGAAGAUUGCGGGUUCGAAUCCCGUACGGAACG [A14U A20C U28C C46U G58A]	0.678
GUUCCGUUGGCGUUCUGGUAACGAGACUCCCUCCUAAGGAGAAGACUGCCGGUUCGAGUCCCGUACGGAACG [A14U A15C C24A U26A G50C]	0.544
GUUCCGUUGGCGUUUUGGUAACGCGUAUGCCUCCUAAGGAGAACACUGCGGGUUCGAGUCCCGUAAGGAGCG [A14U A15U C27A C29G G44C C66A A70G]	≤ 0.5
GUUCCGUUGGCGUGAUGGUAACGCGUCUCCCUCCGAAGGGGAAGACUGCGGGUUCGGGUCCCGUACGGAACG [A14G U35G A40G A57G]	≤ 0.5
GUUCCGUUGGCGUGAUGGGAACGCGUCUCCCUCCUAAGGAGAAGACUGCGGGUUCGAGUCCCGUACGGAACG [A14G U19G]	0.856
GUUCCGUUGGCGUGAUGGAAACGCGUCUCCCUCCUAAGGAGAAGACUGCGGGUUCGAGUCCCGUACGGAACG [A14G U19A]	0.809
GUUCCGUUGGCGUGAUGGUAACGCGUCUCCCUCCGAAGGAGAAGACUGCGGCUUCGAGUCCCGUACGGAACG [A14G U35G G52C]	≤ 0.5
GUUCCGUUGGCGUGAUGGCUACGCGUCUCCCUCCUAAGGAGAAGACUGCGGGUUCGAGUCCCGUACGGAACG [A14G U19C A20U]	0.773
GUUCCGUUGGCGUUAUGGUGACGCGUCUCCCUCCUAAGGAGAAGACUGCGGGUUCGAGUCCCGUACGGAACG [A14U A20G]	0.749
GUUCCGUUGGCGUGAUGGUAACGCGUCCCCCUCCUAAGGUGAAGACUGCGGGUUCGAGUCCCGUACGGAACG [A14G U28C A40U]	0.691
GUUCCGUUGGCGUUAUGGUGACGAGUCUCCUUUCUAUGGAGAAGACUACGGGUUCGAGUCCCGUACGGUACG [A14U A20G C24A C31U C33U A37U G48A A69U]	≤ 0.5
GUUCCGUUGGCGUUCUGGUAACGCGUCUCCGUCCUAAGGAGAUGACUGCGGGUUCGAGUCCCGUACGGAGCG [A14U A15C C31G A43U A70G]	0.556
GUUCCGUUGGCGUUCUGGUAACGCGUCUCCGUCCUAAGGAGAAGACUGCAGGUUCGAGUCCCGUACGGAACG [A14U A15C C31G G50A]	0.665
GUUCCGUUGGCGUGAGGGUAACGGGCCUCCCUCCUAAGGAGAAGACGGCCGGUUCGAGUCCCGUACGGAACG [A14G U16G C24G U26C U47G G50C]	0.515
GUUCCGUUGGCGUGAUGGUAACGCGUCUCCCACCUAAGGAGAAGACUGCGGGUUCGAGUCCUGUACGGAACG [A14G U32A C62U]	≤ 0.5
GUUCCGUUGGCGUGAUGGCAACGCGUCUCCCUCCCAAGGGGAAGACUGCGGGUUCGAGUCCCGUACGGAACG [A14G U19C U35C A40G]	≤ 0.5

— the RNAGym collection of RNA variant scans (doi:10.1126/science.aae0568)
